# Results as given in ChEMBL document CHEMBL1151472, “In vitro interactions between tacrolimus and azoles against Candida albicans determined by different methods” (2008).
# Experiments:
# Assay type in all cases: functional
# [1] = tested on: Candida albicans; assay: Antimicrobial activity against azole-resistant Candida albicans isolate CA10 assessed as growth at 1 ug/ml cotreated with 0.031 ug/ml calcineurin signaling inhibitor tacrolimus after 48 hrs by microdilution checkerboard technique relative to control; design: scale not given: the % may be the effect or the level left
# Procedure, shortened: (§1)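 Checkerboard microdilution in RPMI 1640 (pH 7.0, 2% dextrose, 0.165 M MOPS). Azole dilutions run along columns and FK506 along rows, at 4× final concentration. Final inoculum 2.5 × 10^3 CFU/ml from Sabouraud-subcultured cells. Incubated 35°C for 48 h; OD read at 492 nm. Background from microorganism-free plates subtracted. Growth % = well OD / drug-free well OD. Triplicate on different days, values averaged.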
# [2] = tested on: Candida albicans; assay: Antimicrobial activity against azole-resistant Candida albicans isolate CA10 assessed as growth at 1 ug/ml co-treated with 0.125 ug/ml calcineurin signaling inhibitor tacrolimus after 48 hrs by microdilution checkboard technique relative to control; design: scale not given: the % may be the effect or the level left
# Procedure, shortened: (§2)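 Checkerboard microdilution in MOPS-buffered RPMI 1640 (pH 7.0, 2% dextrose). Final ranges: azole 0.125–128 μg/ml (FLC) or 0.008–8 μg/ml (ITR, VRC), tacrolimus 0.002–0.125 μg/ml; solvent 1% in single-drug wells. Inoculum 2.5 × 10^3 CFU/ml, 35°C, 48 h. Growth % = background-subtracted OD492 of each well / drug-free well. Triplicate on different days.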
# [3] = tested on: Candida albicans; assay: Antimicrobial activity against azole-resistant Candida albicans isolate CA10 assessed as growth at 32 ug/ml after 48 hrs by microdilution checkerboard technique relative to control; procedure, shortened: as §2
# [4] = tested on: Candida albicans; assay: Antimicrobial activity against azole-susceptible Candida albicans isolate CA12 after 48 hrs by broth microdilution method; settings: isolate CA12, 48 h
# Procedure, shortened: (§3)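 CLSI M27-A2 broth microdilution was run in RPMI 1640 (pH 7.0, 2% dextrose, 0.165 M MOPS). Inoculum was 2.5 × 10^3 CFU/ml, incubated 35°C for 48 h without shaking. Plates were read visually (0–5 scale) and at OD 492 nm. MIC80 = lowest concentration giving an 80% absorbance decrease vs drug-free control. Triplicate.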
# [5] = tested on: Candida albicans; assay: Antimicrobial activity against azole-resistant Candida albicans isolate CA10 assessed as growth at 8 ug/ml cotreated with 0.002 ug/ml calcineurin signaling inhibitor Tacrolimus after 48 hrs by microdilution checkboard technique relative to control; design: scale not given: the % may be the effect or the level left
# Procedure, shortened: (§4)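 CA10 in RPMI 1640 with 2% dextrose and 0.165 M MOPS, pH 7.0. Checkerboard used twofold dilutions, with azole alone in row H and the drug-free growth control in well H1. Final inoculum was 2.5 × 10^3 CFU/ml, incubated 35°C for 48 h, with OD read at 492 nm. Growth % = background-subtracted well OD / drug-free well OD. Run in triplicate on different days.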
# [6] = tested on: Candida albicans; assay: Antimicrobial activity against azole-resistant Candida albicans isolate CA10 assessed as growth at 1 ug/ml cotreated with 0.063 ug/ml calcineurin signaling inhibitor Tacrolimus after 48 hrs by microdilution checkboard technique relative to control; design: scale not given: the % may be the effect or the level left; procedure, shortened: as §2
# [7] = tested on: Candida albicans; assay: Antimicrobial activity against azole-resistant Candida albicans isolate CA10 assessed as growth at 0.5 ug/ml cotreated with 0.008 ug/ml calcineurin signaling inhibitor tacrolimus after 48 hrs by microdilution checkerboard technique relative to control; design: scale not given: the % may be the effect or the level left; procedure, shortened: as §2
# [8] = tested on: Candida albicans; assay: Antimicrobial activity against azole-resistant Candida albicans isolate CA10 assessed as growth at 0.5 ug/ml co-treated with 0.031 ug/ml calcineurin signaling inhibitor tacrolimus after 48 hrs by microdilution checkboard technique relative to control; design: scale not given: the % may be the effect or the level left; procedure, shortened: as §1
# [9] = tested on: Candida albicans; assay: Antimicrobial activity against azole-susceptible Candida albicans isolate CA5 co-treated with calcineurin signaling inhibitor tacrolimus after 48 hrs by microdilution checkerboard technique; settings: isolate CA5, 48 h
# Procedure, shortened: (§5)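 Checkerboard microdilution in MOPS-buffered RPMI 1640 (pH 7.0, 2% dextrose) with 2.5 × 10^3 CFU/ml for 48 h at 35°C. Final FK506 was 0.002–0.125 μg/ml. Azole finals were FLC 0.125–128 μg/ml, and ITR and VRC 0.008–8 μg/ml. MIC80 is an 80% OD492 decrease vs drug-free control. Interaction was scored by FICI (synergy ≤0.5, antagonism >4) and by ΔE from triplicates.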
# [10] = tested on: Candida albicans; assay: Antimicrobial activity against azole-resistant Candida albicans isolate CA10 assessed as growth at 0.25 ug/ml co-treated with 0.031 ug/ml calcineurin signaling inhibitor tacrolimus after 48 hrs by microdilution checkboard technique relative to control; design: scale not given: the % may be the effect or the level left; procedure, shortened: as §1
# [11] = tested on: Candida albicans; assay: Antimicrobial activity against azole-resistant Candida albicans isolate CA10 assessed as growth at 8 ug/ml cotreated with 0.031 ug/ml calcineurin signaling inhibitor tacrolimus after 48 hrs by microdilution checkerboard technique relative to control; design: scale not given: the % may be the effect or the level left; procedure, shortened: as §1
# [12] = tested on: Candida albicans; assay: Antimicrobial activity against azole-resistant Candida albicans isolate CA10 assessed as growth at 0.25 ug/ml cotreated with 0.004 ug/ml calcineurin signaling inhibitor Tacrolimus after 48 hrs by microdilution checkboard technique relative to control; design: scale not given: the % may be the effect or the level left; procedure, shortened: as §1
# [13] = tested on: Candida albicans; assay: Antimicrobial activity against azole-resistant Candida albicans isolate CA10 assessed as growth at 32 ug/ml co-treated with 0.031 ug/ml calcineurin signaling inhibitor tacrolimus after 48 hrs by microdilution checkboard technique relative to control; design: scale not given: the % may be the effect or the level left; procedure, shortened: as §1
# [14] = tested on: Candida albicans; assay: Antimicrobial activity against azole-resistant Candida albicans isolate CA10 assessed as growth at 4 ug/ml cotreated with 0.125 ug/ml calcineurin signaling inhibitor Tacrolimus after 48 hrs by microdilution checkboard technique relative to control; design: scale not given: the % may be the effect or the level left; procedure, shortened: as §4
# [15] = tested on: Candida albicans; assay: Antimicrobial activity against azole-resistant Candida albicans isolate CA10 assessed as growth at 8 ug/ml cotreated with 0.016 ug/ml calcineurin signaling inhibitor Tacrolimus after 48 hrs by microdilution checkboard technique relative to control; design: scale not given: the % may be the effect or the level left; procedure, shortened: as §4
# [16] = tested on: Candida albicans; assay: Antimicrobial activity against azole-susceptible Candida albicans isolate CA8 co-treated with calcineurin signaling inhibitor tacrolimus after 48 hrs by microdilution checkerboard technique; settings: isolate CA8, 48 h; procedure, shortened: as §5
# [17] = tested on: Candida albicans; assay: Antimicrobial activity against azole-resistant Candida albicans isolate CA10 assessed as growth at 128 ug/ml cotreated with 0.002 ug/ml calcineurin signaling inhibitor Tacrolimus after 48 hrs by microdilution checkboard technique relative to control; design: scale not given: the % may be the effect or the level left; procedure, shortened: as §2
# [18] = tested on: Candida albicans; assay: Antimicrobial activity against azole-resistant Candida albicans isolate CA10 assessed as growth at 128 ug/ml cotreated with 0.016 ug/ml calcineurin signaling inhibitor tacrolimus after 48 hrs by microdilution checkerboard technique relative to control; design: scale not given: the % may be the effect or the level left; procedure, shortened: as §2
# [19] = tested on: Candida albicans; assay: Antimicrobial activity against azole-resistant Candida albicans isolate CA10 assessed as growth at 16 ug/ml co-treated with 0.031 ug/ml calcineurin signaling inhibitor tacrolimus after 48 hrs by microdilution checkboard technique relative to control; design: scale not given: the % may be the effect or the level left; procedure, shortened: as §1
# [20] = tested on: Candida albicans; assay: Antimicrobial activity against azole-resistant Candida albicans isolate CA10 assessed as growth at 4 ug/ml cotreated with 0.008 ug/ml calcineurin signaling inhibitor tacrolimus after 48 hrs by microdilution checkerboard technique relative to control; design: scale not given: the % may be the effect or the level left; procedure, shortened: as §4
# [21] = tested on: Candida albicans; assay: Antimicrobial activity against azole-resistant Candida albicans isolate CA10 assessed as growth at 0.063 ug/ml after 48 hrs by microdilution checkerboard technique relative to control; procedure, shortened: as §2
# [22] = tested on: Candida albicans; assay: Antimicrobial activity against azole-susceptible Candida albicans isolate CA129 after 48 hrs by broth microdilution method; settings: isolate CA129, 48 h; procedure, shortened: as §3
# [23] = tested on: Candida albicans; assay: Antimicrobial activity against azole-resistant Candida albicans isolate CA135 cotreated with calcineurin signaling inhibitor Tacrolimus after 48 hrs by microdilution checkerboard technique; settings: isolate CA135, 48 h; procedure, shortened: as §5
structure (smiles),measurement,setting,value
OC(Cn1cncn1)(Cn1cncn1)c1ccc(F)cc1F [FLUCONAZOLE],Activity,[1],17%
same,Activity,[2],3%
same,Activity,[3],48%
same,MIC,[4],4 µg/mL
same,Activity,[5],38%
same,Activity,[6],18%
same,Activity,[7],34%
same,Activity,[8],19%
same,MIC,[9],0.25 µg/mL
same,Activity,[10],23%
same,Activity,[11],18%
same,Activity,[12],42%
same,Activity,[13],16%
same,Activity,[14],5%
same,Activity,[15],19%
same,MIC,[16],66 µg/mL
same,Activity,[17],44%
same,Activity,[18],18%
same,Activity,[19],15%
same,Activity,[20],30%
same,Activity,[21],93%
same,MIC,[22],0.5 µg/mL
same,MIC,[23],0.25 µg/mL
